A selection: hits, their analogues and other compounds. The true share with any hit is near 3.1%.
hERG rescue = shields human hERG channel from block by proarrhythmic agents | Q12809 | CHO-hERG, FluxOR thallium flux, dofetilide IC70 present | activation (rescue from dofetilide block), less the hit threshold, % at 10 µM | hit rate 0.51% among 310,000;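 active = activation above the mean of controls blocked by dofetilide plus 5 SD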;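 note: thallium influx through hERG after potassium depolarization seen as dye fluorescence rise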
KCNK9 block = human KCNK9 channel inhibition | hit rate 1.2% among 310,000 | Q9NPC2 | B-score at 10 µM | AID 488922 | HEK293 KCNK9, FluxOR thallium flux fluorescence; hits give low values;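 active = ratio B-score over 3 SD below the library mean, with starting fluorescence within 5 SD of its mean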;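 note: negative B-score means less thallium flux so channel inhibition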
KCNK3 inh = human KCNK3 channel inhibition, primary screen; O14649; CHO-KCNK3 thallium flux, FluxOR fluorescence; hits give low values; B-score at 10 µM; hit rate 0.84% among 340,000; AID 602410;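 active = B-score under library mean minus 4 SD, starting fluorescence ratio at most library mean plus 5 SD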;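 note: more negative B-score means stronger inhibition of thallium flux through KCNK3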
KCNQ1 act = potentiators or activators of human KCNQ1 potassium channel. P51787. CHO-K1 KCNQ1, thallium flux FluxOR fluorescence; hits give high values. B-score at 10 µM. hit rate 0.35% among 310,000;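 active = fluorescence ratio B-score, a plate-corrected score, at least three library SD, with initial intensity B-score within 5 SD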
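Test system: CHO-K1 cells stably expressing KCNQ1 / Medium: assay buffer / Also added: depolarizing K+/Tl+ stimulus, K2SO4 and Tl2SO4 each 12.5 mM in 5x stock / Incubation: 90 min dye loading and 20 min compound exposure, both at room temperature / Signal: thallium influx via FluxOR fluorescence, kinetic imaging / Evaluation: B score of baseline-normalized fluorescence ratio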
KCNQ1 inh = blocks the human KCNQ1 potassium channel | P51787 | CHO-K1 KCNQ1, FluxOR thallium flux fluorescence; hits give high values | B-score at 10 µM | hit rate 1.3% among 310,000;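 active = compounds whose thallium flux B-score, printed positive for inhibition, exceeds three library SD while starting fluorescence stays within three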;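 note: channel opened by potassium depolarization with thallium stimulus after 20 min compound exposure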
KCNQ1 block val = human KCNQ1 channel inhibition, validation assay | shares compounds with KCNQ1 inh | KCNQ1 cell line, FluxOR thallium flux fluorescence | inhibition, % at 10 µM | hit rate 93% among 1,600;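 active = primary screen active, with duplicate mean exceeding buffer control mean plus 3 SD of buffer wells, cut at about 28% in these data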;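 note: 0% = buffer control ratio and 100% = XE991 inhibitor control ratio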
CHO KCNQ1 ctr = activity in parental CHO cells lacking KCNQ1 | parental CHO-K1, FluxOR thallium flux fluorescence ratio; hits give low values; zero means no signal rise above baseline | hit rate 21% among 1,600 | shares compounds with KCNQ1 inh | fluorescence ratio (Tl flux) at 10 µM;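 active = mean of duplicate thallium-flux fluorescence ratios in parental host cells more than 5 SD below the buffer control mean, cut at about 0.38 in these data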;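 note: ratio is peak minus minimum fluorescence divided by baseline fluorescence; actives read low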
KCNQ1 ephys val = blocks human KCNQ1 current in automated patch clamp; hit rate 20% among 490; calls only at 10 µM; AID 624120; shares compounds with KCNQ1 inh; KCNQ1-CHO cells;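 active = KCNQ1 current drop exceeding 3 SD of negative control wells, seen in both duplicate runs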;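 note: steady state current during a 2 s step from -80 to +40 mV; negative values mean current inhibition and positive values mean potentiation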
KCNQ2 spec = KCNQ1 inhibitor that also blocks rat KCNQ2 channel. shares compounds with KCNQ1 inh. KCNQ2 cells, FluxOR thallium flux fluorescence. inhibition, % at 10 µM. hit rate 71% among 1,600. AID 651746;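 active = mean percent inhibition of the KCNQ2 thallium signal more than 5 SD above the buffer-only control wells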;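 note: KCNQ2 expressed in CHO cells; 0% = buffer control wells and 100% = XE-991 inhibitor control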
KCNQ1 KCNE1 spec = selectivity of KCNQ1 inhibitors: inhibition of human KCNQ1/KCNE1 channel; KCNQ1/KCNE1 cells, FluxOR thallium flux fluorescence; shares compounds with KCNQ1 inh; inhibition, % at 10 µM; hit rate 77% among 1,600;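 active = mean percent inhibition of duplicate wells above the buffer-only control mean plus 3 SD of those controls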;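 note: 0% = buffer only wells and 100% = XE-991 inhibitor control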
KCNK9 inh conf = human KCNK9 inhibitor confirmation. shares compounds with KCNK9 block. HEK293 KCNK9 cells, FluxOR thallium flux fluorescence. inhibition, % at 10 µM. hit rate 43% among 4,900. AID 492992;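 active = thallium signal inhibited by more than 5 SD of the compound-free buffer control wells, on both duplicate plates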;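 note: 0% = assay buffer control wells without compound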
Kir21 sel = tests whether KCNK9 modulators also affect mouse Kir2.1; shares compounds with KCNK9 block; Kir2.1 cells, FluxOR thallium flux fluorescence; inhibition, % at 10 µM; hit rate 4% among 4,900; AID 492993;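 active = thallium signal drop more than 5 SD beyond the mean of the no-compound control wells, seen in both duplicate plates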;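 note: signal is fluorescence rise after thallium addition divided by baseline fluorescence; plate controls were assay buffer only for no effect and full block by chlorpromazine control for full effect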
HEK293 Tl ctr = second check of KCNK9 modulator effects in non-induced HEK293 cells; shares compounds with KCNK9 block; FluxOR thallium flux; inhibition, % at 10 µM; hit rate 40% among 4,900; AID 492997;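 active = thallium signal drop beyond 5 SD of the untreated control mean, on both duplicate plates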;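 note: plate controls were buffer only IC0 wells for no effect and SID17386958 at its maximal inhibitory level for full effect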
KCNK3 inh conf = human KCNK3 channel inhibition, confirmation assay; shares compounds with KCNK3 inh; CHO-KCNK3 thallium flux, FluxOR fluorescence; 0% buffer, 100% carvedilol maximal block; ratio percent of control, % at 10 µM; hit rate 99% among 2,400;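 active = ratio percent of control, averaged over triplicates, above buffer control mean plus 5 SD, cut at about 64% in these data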;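 note: ratio is the fluorescence rise from min to max over baseline after thallium stimulus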
KCNK3 noninduced = KCNK3 inhibitor counter-screen hit in non-induced cells; shares compounds with KCNK3 inh; non-induced KCNK3 parental cells, FluxOR thallium flux; hits give low values; thallium flux ratio (lower = more inhibition) at 10 µM; hit rate 40% among 2,400;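 active = thallium flux ratio, averaged over three wells, more than 5 SD below the buffer control mean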;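 note: host cells are CHO cells without KCNK3 induction; ratio is peak minus trough fluorescence over baseline then normalized to buffer controls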
Starred values were filed as active, the others as inactive.

`CCCN1CCCc2cc(CN(CCCN3CCOCC3)C(=O)Nc3ccc(OCC)cc3)ccc21` gave hERG rescue -1, KCNK9 block inactive, KCNK3 inh inactive, KCNQ1 act inactive, KCNQ1 inh inactive, KCNK9 inh conf inactive, Kir21 sel inactive and HEK293 Tl ctr inactive.
`O=C(c1ccc(-c2ccc([N+](=O)[O-])cc2)o1)N1CCN(S(=O)(=O)c2cccs2)CC1` gave KCNK3 inh inactive.
CC(C)=CCc1c(O)cc(O)c2c1OC(c1ccc(O)cc1)CC2=O (centres undefined) was read as hERG rescue -10, KCNK9 block -12*, KCNK3 inh -15*, KCNQ1 act inactive, KCNQ1 inh 9*, KCNQ1 block val 130*, CHO KCNQ1 ctr 0.35*, KCNQ2 spec 108%*, KCNQ1 KCNE1 spec active, KCNK9 inh conf 48%*, Kir21 sel inactive, HEK293 Tl ctr inactive, KCNK3 inh conf 139* and KCNK3 noninduced 0.11*.
For Cc1ccccc1N1CCN(CCCN2C(=O)CC(=C(c3ccccc3)c3ccccc3)C2=O)CC1 the results were hERG rescue -11, KCNK9 block inactive, KCNK3 inh inactive, KCNQ1 act inactive, KCNQ1 inh inactive, KCNK9 inh conf inactive, Kir21 sel inactive and HEK293 Tl ctr inactive.
Screening CSc1cccc(NC(=O)N2CCc3ccc(NC(=O)c4ccccn4)cc3C2)c1 returned hERG rescue -12, KCNK9 block inactive, KCNK3 inh -11*, KCNQ1 act inactive, KCNQ1 inh 6*, KCNQ1 block val 112*, CHO KCNQ1 ctr 0.48, KCNQ1 ephys val inactive, KCNQ2 spec 104%*, KCNQ1 KCNE1 spec 178%*, KCNK3 inh conf 112* and KCNK3 noninduced 0.16*.
N#C/C(=C\c1c(Cl)cccc1Cl)c1nc2ccccc2o1 was read as hERG rescue -14, KCNK9 block inactive, KCNK3 inh inactive, KCNQ1 act inactive, KCNQ1 inh inactive, KCNK9 inh conf inactive, Kir21 sel inactive and HEK293 Tl ctr inactive.
`CC(=O)N(c1ccccc1)C1CC(C)N(C(=O)c2ccccc2)c2ccccc21` (centres undefined) gave hERG rescue -2, KCNK9 block inactive, KCNK3 inh inactive, KCNQ1 act inactive and KCNQ1 inh inactive.
`NC(=O)COC(=O)c1ccccc1Nc1ccc(SC(F)F)cc1` gave hERG rescue -9, KCNK9 block inactive, KCNK3 inh inactive, KCNQ1 act inactive and KCNQ1 inh inactive.
COC(=O)c1ccc(NC(=S)NC2CCc3ccccc32)cc1 (centres undefined) was read as hERG rescue -9, KCNK9 block inactive, KCNK3 inh -8.8*, KCNQ1 act inactive, KCNQ1 inh 7*, KCNQ1 block val 68*, CHO KCNQ1 ctr 0.52, KCNQ2 spec 65%*, KCNQ1 KCNE1 spec 58%*, KCNK3 inh conf 93* and KCNK3 noninduced inactive.
`Cc1cccc(-c2cc(C(=O)Nc3cccnc3)c3ccccc3n2)c1` gave hERG rescue -21, KCNK9 block inactive, KCNK3 inh -8.9*, KCNQ1 act inactive, KCNQ1 inh 9*, KCNQ1 block val 124*, CHO KCNQ1 ctr 0.37*, KCNQ2 spec 136%*, KCNQ1 KCNE1 spec 159%*, KCNK3 inh conf 125* and KCNK3 noninduced 0.1*.
COc1ccc(N2CCN(c3ncnc4scc(-c5ccccc5)c34)CC2)cc1 was read as hERG rescue -9, KCNK9 block -12*, KCNK3 inh -11*, KCNQ1 act inactive, KCNQ1 inh 6*, KCNQ1 block val 93*, CHO KCNQ1 ctr 0.38, KCNQ1 ephys val inactive, KCNQ2 spec 106%*, KCNQ1 KCNE1 spec 108%*, KCNK9 inh conf 28%*, Kir21 sel inactive, HEK293 Tl ctr inactive, KCNK3 inh conf 117* and KCNK3 noninduced inactive.
Screening CCn1c(=NC(=O)C2COc3ccccc3O2)sc2c(OC)ccc(OC)c21 (centres undefined) returned hERG rescue -15, KCNK9 block -6.6*, KCNK3 inh -10*, KCNQ1 act inactive, KCNQ1 inh 7*, KCNQ1 block val 80*, CHO KCNQ1 ctr 0.39, KCNQ2 spec 82%*, KCNQ1 KCNE1 spec 126%*, KCNK3 inh conf 112* and KCNK3 noninduced inactive.
Cc1nc(N2CCN(c3ccccc3O)CC2)c2c(-c3ccccc3)csc2n1 was read as hERG rescue -12, KCNK9 block inactive, KCNK3 inh -9.9*, KCNQ1 act inactive, KCNQ1 inh 18*, KCNQ1 block val 54*, CHO KCNQ1 ctr 0.42, KCNQ2 spec 89%*, KCNQ1 KCNE1 spec 88%*, KCNK3 inh conf 116* and KCNK3 noninduced 0.11*.
Screening COc1ccc(CN2CCCC(C(=O)c3ccc4c(c3)OCO4)C2)c(F)c1 (centres undefined) returned hERG rescue -9, KCNK9 block inactive, KCNK3 inh inactive, KCNQ1 act inactive, KCNQ1 inh inactive, KCNK9 inh conf inactive, Kir21 sel inactive and HEK293 Tl ctr inactive.
Screening CC(=O)n1cc(CO)c2ccccc21 returned hERG rescue -9, KCNK9 block inactive, KCNK3 inh inactive, KCNQ1 act inactive and KCNQ1 inh inactive.
`CC(C)=CCc1c(O)cc2oc3c(CC=C(C)C)c(O)c(O)c(CC=C(C)C)c3c(=O)c2c1O` gave hERG rescue -34, KCNK9 block -13*, KCNK3 inh -9.2*, KCNQ1 act inactive, KCNQ1 inh 16*, KCNQ1 block val 150*, CHO KCNQ1 ctr 0.35*, KCNQ2 spec 124%*, KCNQ1 KCNE1 spec active, KCNK9 inh conf 62%*, Kir21 sel inactive, HEK293 Tl ctr 34%*, KCNK3 inh conf 146* and KCNK3 noninduced 0.11*.

Compound activity from PubChem BioAssay.
